Assay [1] deals with HL-60. The assay can be described thus: Cytotoxic concentration required to cause 50% toxicity in HL-60 cell lines at 24 hours. Format: functional. The following applies: Homo sapiens, HL-60, 24 h. Put shortly: (§1)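 Cells were exposed under optimal culture conditions to 8–512 μM test agent or to control medium for the stated time. Viability was scored by trypan blue exclusion. CC50 is the concentration causing 50% toxicity, determined from two or more experiments.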

Assay [2] relates to HL-60. The assay can be described thus: Cytotoxic concentration required to cause 50% toxicity in HL-60 cell lines at 48 hours. Format: functional. The following applies: Homo sapiens, HL-60, 48 h. The method in brief:
as §1

In assay [3] the test system is HL-60. The assay can be described thus: Apoptotic concentration required to cause apoptosis in 50% of HL-60 cell lines at 24 hours. It is filed as functional, cell-based. The note with it: Homo sapiens, HL-60, 24 h. Put shortly:
(§2)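 Cells were exposed under optimal culture conditions to 8–512 μM test agent or to control medium for the stated time. They were then stained with acridine orange, and over 600 cells were counted by fluorescence microscopy. Cells counted as apoptotic had uniformly stained nuclei with chromatin condensation and nuclear fragmentation. AC50 is the concentration giving 50% apoptosis, determined from two or more experiments.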

The test system of assay [4] is HL-60. The assay can be described thus: Apoptotic concentration required to cause apoptosis in 50% of HL-60 cell lines at 48 hours. It is filed as functional, cell-based. The following applies: Homo sapiens, HL-60, 48 h. The method in brief: as §2
For assay [5], the system named is MOLT-3. Briefly: Apoptotic concentration required to cause apoptosis in 50% of Molt-3 cell lines at 24 hours. The note with it: Homo sapiens, MOLT-3, 24 h. Format: functional, cell-based. Put shortly:
as §2

In assay [6] the test system is MOLT-3. The assay can be described thus: Apoptotic concentration required to cause apoptosis in 50% of Molt-3 cell lines at 48 hours. It is filed as functional, cell-based. The following applies: Homo sapiens, MOLT-3, 48 h. Put shortly:
as §2

Assay [7] deals with MOLT-3. Briefly: Apoptotic concentration required to cause apoptosis in 50% of Molt-3 cell lines at 72 hours. Format: functional, cell-based. The following applies: Homo sapiens, MOLT-3, 72 h. The method in brief: as §2
The subject of assay [8] is MOLT-3. The assay can be described thus: Cytotoxic concentration required to cause 50% toxicity in Molt-3 cell lines at 24 hours. The following applies: Homo sapiens, MOLT-3, 24 h. Format: functional. The method in brief:
as §1

The test system of assay [9] is MOLT-3. The assay can be described thus: Cytotoxic concentration required to cause 50% toxicity in Molt-3 cell lines at 48 hours. The note with it: Homo sapiens, MOLT-3, 48 h. It is filed as functional. Put shortly:
as §1

Assay [10] concerns MOLT-3. The assay can be described thus: Cytotoxic concentration required to cause 50% toxicity in Molt-3 cell lines at 72 hours. It is filed as functional. The following applies: Homo sapiens, MOLT-3, 72 h. Put shortly: as §1
Assay [11] deals with THP-1. Briefly: Apoptotic concentration required to cause apoptosis in 50% of THP-1 cell lines at 24 hours. Format: functional, cell-based. The following applies: Homo sapiens, THP-1, 24 h. The method in brief: as §2
Assay [12] deals with THP-1. Briefly: Cytotoxic concentration required to cause 50% toxicity in THP-1 cell lines at 24 hours. Format: functional. The following applies: Homo sapiens, THP-1, 24 h. Put shortly: as §1
Assay [13] relates to U-937. Briefly: Apoptotic concentration required to cause apoptosis in 50% of U-937 cell lines at 24 hours. It is filed as functional, cell-based. The following applies: Homo sapiens, U-937, 24 h. The method in brief: as §2
The test system of assay [14] is U-937. Briefly: Apoptotic concentration required to cause apoptosis in 50% of U-937 cell lines at 48 hours. Format: functional, cell-based. The note with it: Homo sapiens, U-937, 48 h. The method in brief: as §2
The subject of assay [15] is U-937. Briefly: Apoptotic concentration required to cause apoptosis in 50% of U-937 cell lines at 72 hours. Format: functional, cell-based. The following applies: Homo sapiens, U-937, 72 h. The method in brief: as §2
The test system of assay [16] is U-937. The assay can be described thus: Cytotoxic concentration required to cause 50% toxicity in U-937 cell lines at 24 hours. It is filed as functional. The note with it: Homo sapiens, U-937, 24 h. The method in brief:
as §1

Assay [17] concerns U-937. Briefly: Cytotoxic concentration required to cause 50% toxicity in U-937 cell lines at 48 hours. The following applies: Homo sapiens, U-937, 48 h. It is filed as functional. The method in brief:
as §1

For assay [18], the system named is U-937. Briefly: Cytotoxic concentration required to cause 50% toxicity in U-937 cell lines at 72 hours. It is filed as functional. The note with it: Homo sapiens, U-937, 72 h. The method in brief:
as §1

A value given as a limit tells only on which side of the number the result lay.

Broadly, the CC50 is the concentration that lowers cell viability or growth by half. A higher CC50 goes with lower toxicity to the cells. Usually AC50 stands for the concentration at which the activity in the assay is half-maximal. The low end stands for greater potency, the high end for weaker potency. For the compound `O=c1[nH]c(=O)n(C2CCNO2)cc1F` (stereo not drawn), the CC50 with HL-60 [1] is > 1000 µM; in the assay with HL-60 [2], > 1000 µM; in the assay with MOLT-3 [8], > 1000 µM; in the assay on MOLT-3 [9], 806 µM; with MOLT-3 [10], 366 µM; with THP-1 [12] it was > 1000 µM. Further, the CC50 with U-937 [16] is > 1000 µM; in the assay with U-937 [17], > 1000 µM; with U-937 [18] it was 687 µM. Besides, the AC50 was > 1000 µM in the assay with HL-60 [3]; > 1000 µM in the assay on HL-60 [4]; 329 µM in the assay on MOLT-3 [5]; 96 µM with MOLT-3 [6]; 13 µM in the assay with MOLT-3 [7]; > 1000 µM with THP-1 [11]. Moreover, the figures for the AC50 in the assay on U-937 [13], with U-937 [14] and with U-937 [15] were > 1000 µM, 123 µM and 3 µM, respectively.

(Values after ChEMBL document CHEMBL1145054, “Enantioselective syntheses and cytotoxicity of N,O-nucleosides” (J Med Chem, 2003).)
